Measured values as given in ChEMBL document CHEMBL1158589, “Benzimidazole and imidazole inhibitors of histone deacetylases: Synthesis and biological activity” (Bioorg Med Chem Lett, 2010).
Activity calls are given as the source filed them. The calls are words filed in the database; no cut-off is given here.

Tests used:
HL-60 [1] = experiment: Cytotoxicity against human HL60 cells assessed as NADH level after 72 hrs by MTS cells; format: functional, cell-based; conditions: HL-60, 72 h
Method in brief: (§1)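 Human A549 lung, HL60 leukemia and PC3 prostate cancer lines incubated with compound for 72 h. Viability read by MTS colorimetric assay from remaining NADH; EC50 calculated; mean of at least two experiments.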

PC-3 = experiment: Cytotoxicity against human PC3 cells assessed as NADH level after 72 hrs by MTS cells; format: functional, cell-based; conditions: PC-3, 72 h; method in brief: as §1
Histone deacetylase 8 = target: T1, Histone deacetylase 8 (Homo sapiens, UniProt Q9BY41); experiment: Inhibition of human recombinant HDAC8
T1 sequence (Q9BY41 whole entry): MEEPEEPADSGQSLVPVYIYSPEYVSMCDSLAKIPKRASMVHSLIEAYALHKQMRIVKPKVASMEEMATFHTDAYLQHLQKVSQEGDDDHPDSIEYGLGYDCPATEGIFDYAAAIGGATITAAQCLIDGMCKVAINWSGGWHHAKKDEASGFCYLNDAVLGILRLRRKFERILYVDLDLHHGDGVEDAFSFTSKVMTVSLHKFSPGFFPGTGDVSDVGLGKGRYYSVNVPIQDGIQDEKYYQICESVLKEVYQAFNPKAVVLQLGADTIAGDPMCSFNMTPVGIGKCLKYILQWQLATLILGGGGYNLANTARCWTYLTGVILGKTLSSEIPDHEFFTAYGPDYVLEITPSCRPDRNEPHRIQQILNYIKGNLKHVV

A549 = experiment: Cytotoxicity against human A549 cells assessed as NADH level after 72 hrs by MTS cells; format: functional, cell-based; conditions: A549, 72 h; method in brief: as §1
[2] = target: T2, Protein deacetylase HDAC6 (Homo sapiens, UniProt Q9UBN7); experiment: Inhibition of human recombinant HDAC6
T2 sequence (Q9UBN7 whole entry): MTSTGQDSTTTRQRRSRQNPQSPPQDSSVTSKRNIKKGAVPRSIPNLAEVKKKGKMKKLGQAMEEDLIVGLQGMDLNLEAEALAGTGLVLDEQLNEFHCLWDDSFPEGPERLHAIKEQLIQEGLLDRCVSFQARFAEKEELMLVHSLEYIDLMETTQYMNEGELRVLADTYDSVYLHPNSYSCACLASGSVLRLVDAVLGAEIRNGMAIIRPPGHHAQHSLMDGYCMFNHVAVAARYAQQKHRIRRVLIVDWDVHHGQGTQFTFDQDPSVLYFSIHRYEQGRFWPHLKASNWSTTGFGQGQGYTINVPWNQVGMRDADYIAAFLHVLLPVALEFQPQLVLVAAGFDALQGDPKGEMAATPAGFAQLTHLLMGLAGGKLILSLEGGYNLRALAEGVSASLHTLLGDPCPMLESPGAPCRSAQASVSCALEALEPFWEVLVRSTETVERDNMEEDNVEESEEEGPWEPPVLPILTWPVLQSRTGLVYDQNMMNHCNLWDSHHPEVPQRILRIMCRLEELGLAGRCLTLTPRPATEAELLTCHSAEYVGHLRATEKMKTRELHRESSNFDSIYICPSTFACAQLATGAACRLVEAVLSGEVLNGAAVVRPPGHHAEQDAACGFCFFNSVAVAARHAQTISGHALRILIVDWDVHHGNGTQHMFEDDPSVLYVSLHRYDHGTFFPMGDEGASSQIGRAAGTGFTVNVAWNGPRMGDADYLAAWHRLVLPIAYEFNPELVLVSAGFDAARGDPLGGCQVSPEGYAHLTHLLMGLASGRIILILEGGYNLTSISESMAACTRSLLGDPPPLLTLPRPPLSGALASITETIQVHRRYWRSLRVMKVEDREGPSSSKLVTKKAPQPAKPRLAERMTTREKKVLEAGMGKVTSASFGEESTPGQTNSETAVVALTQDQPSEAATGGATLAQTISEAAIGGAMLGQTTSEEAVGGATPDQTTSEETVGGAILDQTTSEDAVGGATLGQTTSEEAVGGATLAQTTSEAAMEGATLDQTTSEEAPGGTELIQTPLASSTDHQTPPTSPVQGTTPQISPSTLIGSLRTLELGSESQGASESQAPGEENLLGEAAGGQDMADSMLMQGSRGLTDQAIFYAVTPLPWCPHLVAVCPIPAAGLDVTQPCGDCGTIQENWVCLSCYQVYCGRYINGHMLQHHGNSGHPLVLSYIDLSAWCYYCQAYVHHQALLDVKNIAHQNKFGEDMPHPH
Method in brief: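 Purified recombinant human HDAC-2 or HDAC-6 at known enzyme concentration with tBOC(Ac)-Lys-AMC as substrate. IC50 is the mean of at least three experiments.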

[3] = Inhibition of HDAC assessed as induction of p21WAF1 expression in engineered cell line by luciferase reporter gene assay
PANC-1 [4] = experiment: Induction of histone H4 hyperacetylation in human PANC1 cells xenografted in mouse at 50 mg/kg, ip; format: functional, organism-based; set-up: dose 50 mg/kg
Method in brief: (§2)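 Mice bearing PANC-1 tumors given a single intraperitoneal dose of 50 mg/kg, vehicle control. Tumors harvested at set time points up to about 24 h. Whole tissue lysates Western blotted with antibodies to acetylated histone H3 or H4, actin as loading control.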

HCT-116 [5] = experiment: Antitumor activity against human HCT116 cells xenografted in mouse assessed as tumor growth inhibition at 40 mg/kg, ip qd for 5 days per week; format: functional; conditions: route intraperitoneal
Method in brief: (§3)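 Human HCT116 colon xenografts in mice; intraperitoneal dosing qdx5 per week, 15 doses in total. %T/C calculated when vehicle-treated mice reached 1 g median tumor size, 10 days after the last dose.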

Mus musculus [6] = experiment: Toxicity in human HCT116 cells xenografted mouse assessed as change in body weight at 25 mg/kg, […]; format: organism-based, HCT-116; set-up: dose 25 mg/kg, route intraperitoneal; conditions: in vivo, ip, 120 h
Mus musculus [7] = experiment: Toxicity in human HCT116 cells xenografted mouse assessed as change in body weight at 15 mg/kg, […]; format: organism-based, HCT-116; set-up: dose 15 mg/kg, route intraperitoneal; conditions: in vivo, ip, 120 h
HL-60 [8] = experiment: Induction of histone H4 hyperacetylation in human HL60 cells after 4 hrs by Western blotting; format: functional, cell-based; conditions: HL-60, 4 h
Method in brief: (§4)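 HL60 leukemia cells exposed 4 h to 2.5-fold serial dilutions of compound, DMSO control. Whole-cell lysates Western blotted for acetylated histone H3 and H4, PCNA as loading control. Signals quantified to give the half-maximal response concentration.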

PANC-1 [9] = experiment: Induction of histone H3 hyperacetylation in human PANC1 cells xenografted in mouse at 50 mg/kg, ip; format: functional, organism-based; set-up: dose 50 mg/kg; method in brief: as §2
HCT-116 [10] = experiment: Antitumor activity against human HCT116 cells xenografted in mouse assessed as tumor growth inhibition at 25 mg/kg, ip qd for 5 days per week; format: functional; conditions: route intraperitoneal; method in brief: as §3
HL-60 [11] = experiment: Induction of histone H3 hyperacetylation in human HL60 cells after 4 hrs by Western blotting; format: functional, cell-based; conditions: HL-60, 4 h; method in brief: as §4
HCT-116 [12] = experiment: Antitumor activity against human HCT116 cells xenografted in mouse assessed as tumor growth inhibition at 15 mg/kg, ip qd for 5 days per week; format: functional; conditions: route intraperitoneal; method in brief: as §3
Mus musculus [13] = experiment: Toxicity in human HCT116 cells xenografted mouse assessed as change in body weight at 40 mg/kg, […]; format: organism-based, HCT-116; set-up: dose 40 mg/kg, route intraperitoneal; conditions: in vivo, ip, 120 h

SMILES	EC50 (HL-60 [1]) [nM]	EC50 (PC-3) [nM]	IC50 (Histone deacetylase 8) [nM]	EC50 (A549) [µM]	IC50 [2] [nM]	EC50 [3] [nM]	Activity (PANC-1 [4])	T/C (HCT-116 [5]) [%]	Activity (Mus musculus [6]) [%]	Activity (Mus musculus [7]) [%]	EC50 (HL-60 [8]) [nM]	Activity (PANC-1 [9])	T/C (HCT-116 [10]) [%]	EC50 (HL-60 [11]) [nM]	T/C (HCT-116 [12]) [%]	Activity (Mus musculus [13]) [%]
CCN1CCC[C@@H](n2c(-c3cccc(/C=C/C(=O)NO)c3)nc(C)c2C)C1	40	80	100	0.3	120	–	–	–	–	–	–	–	–	–	–	–
Cc1c(Cc2ccccc2)nc(-c2cccc(/C=C/C(=O)NO)c2)n1CCN1CCOCC1	300	1000	50	4	79	–	–	–	–	–	–	–	–	–	–	–
O=C(/C=C/c1cccc(-c2nc3ccccc3n2C2CCCCC2)c1)NO	500	1600	50	3.1	25	–	–	–	–	–	–	–	–	–	–	–
CC(C)n1c(-c2cccc(/C=C/C(=O)NO)c2)nc2ccccc21	1000	2500	40	5	100	–	–	–	–	–	–	–	–	–	–	–
O=C(/C=C/c1cccc(-c2nc3ccccc3n2Cc2ccccc2)c1)NO	5000	1200	40	6.3	63	–	–	–	–	–	–	–	–	–	–	–
Cc1nc(-c2cccc(/C=C/C(=O)NO)c2)n(CCN2CCOCC2)c1Cc1ccccc1	200	600	63	2.5	79	–	–	–	–	–	–	–	–	–	–	–
O=C(/C=C/c1cccc(-c2nc3ccccc3n2CCc2ccccc2)c1)NO	300	400	25	2.5	31	–	–	–	–	–	–	–	–	–	–	–
Cn1c(-c2cccc(/C=C/C(=O)NO)c2)nc2ccccc21	2000	7900	100	12	79	–	–	–	–	–	–	–	–	–	–	–
O=C(/C=C/c1cccc(-c2nc3ccccc3n2[C@@H]2CCCNC2)c1)NO	100	100	120	1	79	–	–	–	–	–	–	–	–	–	–	–
Cc1nc(-c2cccc(/C=C/C(=O)NO)c2)n(CCc2ccccc2)c1Cc1ccccc1	50	200	20	0.3	50	–	–	–	–	–	–	–	–	–	–	–
CN1CCC[C@@H](n2c(-c3cccc(/C=C/C(=O)NO)c3)nc3ccccc32)C1	40	50	200	0.3	100	1000	Active	45	-2.5	1.7	110	Active	47	100	66	-3.6
Cc1c(-c2ccccc2)nc(-c2cccc(/C=C/C(=O)NO)c2)n1CCN1CCOCC1	300	1000	79	6.3	63	–	–	–	–	–	–	–	–	–	–	–
COc1ccc(-n2c(-c3cccc(/C=C/C(=O)NO)c3)nc3ccccc32)cc1	500	1200	63	4	63	–	–	–	–	–	–	–	–	–	–	–
C[C@H](c1ccccc1)n1c(-c2cccc(/C=C/C(=O)NO)c2)nc2ccccc21	3100	10000	20	16	40	–	–	–	–	–	–	–	–	–	–	–
C[C@@H](c1ccccc1)n1c(-c2cccc(/C=C/C(=O)NO)c2)nc2ccccc21	3100	16000	16	31	63	–	–	–	–	–	–	–	–	–	–	–
